Assay results as given in article PMC4417838 (International Journal for Parasitology: Drugs and Drug …, 2015).
Values after ≈ are worked out from the molar mass of the structure shown. “Also recorded” adds a separate entry of the source. Where two headings read alike, the source gives them in different places. One block for each compound: values may come before it.

Tests used:
[1] = test system: P. falciparum strain NF54; assay: Malstat assay, growth inhibition of P. falciparum NF54; type: cell-based, Plasmodium falciparum; conditions: for Selectivity index SI (NF54): CC50 (MCF7)/IC50 (NF54); for IC50: Plasmodium falciparum; for times more potent than tryptanthrin: CQ-sensitive strain; for gain in activity over the parent compound tryptanthrin: mono-derivatization at position 8, strain not stated
[2] = test system: P. falciparum NF54 mature gametocytes; assay: Exflagellation assay; type: cell-based, Plasmodium falciparum; conditions: compound at IC90 concentration, 15 min and 24 h incubation
How it was run: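 Mature NF54 gametocyte cultures (from day 13) were split into two flasks, one with test compound and one with DMSO only. Aliquots taken after 15 min at 37 °C and after 24 h were activated with xanthurenic acid for 15 min, pelleted, and resuspended in medium containing 100 µM xanthurenic acid. Exflagellation centres were counted in 30 fields relative to the DMSO control. The experiment was run twice, on separately seeded cultures.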

P. falciparum strain Dd2 = assay: Malstat assay, growth inhibition of P. falciparum Dd2; type: cell-based, Plasmodium falciparum; conditions: for Selectivity index SI (Dd2): CC50 (MCF7)/IC50 (Dd2); for IC50: Plasmodium falciparum, DD2, read-out: Mean IC50 ± SD Dd2
MTT cytotoxicity assay = type: cell-based; conditions: human, MCF-7 cells
Solubility in DMSO = type: physicochemical; conditions: organic solvent or mixture
Stability observation = type: physicochemical
[3] = test system: P. falciparum NF54 gametocytes; assay: Gametocyte toxicity test; type: cell-based, Plasmodium falciparum; conditions: nanomolar concentrations, positive control
How it was run: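 NF54 was seeded at 1–2% parasitemia and 5% hematocrit in RPMI/HEPES/hypoxanthine/bicarbonate with 10% human serum, under 5% O2/5% CO2/90% N2 at 37 °C, with medium changed daily. Stage II gametocytes were plated in triplicate with compound for 48 h, then kept in compound-free medium to day 7. Stage IV–V gametocytes per 1000 erythrocytes were counted on Giemsa smears and normalised to the DMSO control; means were compared by one-way ANOVA with Tukey's test.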

[4] = NF54, read-out: Mean IC50 ± SD NF54
[5] = DD2|NF54, read-out: IC50 (considered not effective)

SMILES: O=C1c2ccccc2-n2c1nc1cc(Cl)ccc1c2=O [Compound T8, 3-Chloro-indolo [2,1-b] quinazoline-6,12-dione]
- Selectivity index SI (NF54) [1]: 186
- IC50 [1, 4]: 0.092 ± 0.003 µM
- reduction of exflagellation of microgametes [2]: neither tryptanthrin nor T8 were able to significantly inhibit the exflagellation; also recorded: no influence on exflagellation
- Selectivity index SI (Dd2) (P. falciparum strain Dd2): 103.5
- IC50 (P. falciparum strain Dd2): 0.165 ± 0.081 µM
- CC50 (MTT cytotoxicity assay): 17.1 ± 4.26 µM

SMILES: Cc1cccc2c1C(=O)c1nc3ccccc3c(=O)n1-2 [Compound T3, 7-Methyl-indolo [2,1-b] quinazoline-6,12-dione]
- Selectivity index SI (NF54) [1]: 39.2
- IC50 [1, 4]: 0.45 ± 0.098 µM
- Selectivity index SI (Dd2) (P. falciparum strain Dd2): 29.3
- IC50 (P. falciparum strain Dd2): 0.602 ± 0.115 µM
- CC50 (MTT cytotoxicity assay): 17.7 ± 0.3 µM

SMILES: O=C1c2cc(F)ccc2-n2c1nc1ccccc1c2=O [Compound T6, 8-Fluoro-indolo [2,1-b] quinazoline-6,12-dione]
- Selectivity index SI (NF54) [1]: 306.5
- times more potent than tryptanthrin [1]: at least 5
- IC50 [1, 4]: 0.057 ± 0.01 µM
- gain in activity over the parent compound tryptanthrin [1]: approximately three times
- Selectivity index SI (Dd2) (P. falciparum strain Dd2): 175.6
- IC50 (P. falciparum strain Dd2): 0.1 ± 0.015 µM
- CC50 (MTT cytotoxicity assay): 17.5 ± 0.65 µM

SMILES: CCN(CC)CCCC(C)Nc1ccnc2cc(Cl)ccc12 (stereo not drawn) [CQ, Chloroquine, reference compound]
- times more potent against CQ-sensitive strain compared with the resistant strain ([1]; CQ-sensitive versus CQ-resistant strain): 13
- IC50 ([1]; NF54): 0.02 µM
- IC50 [1, 4]: 0.021 ± 0.002 µM
- IC50 (P. falciparum strain Dd2): 0.294 ± 0.03 µM
- CC50 (MTT cytotoxicity assay): > 100 µM

SMILES: O=C1c2cc([N+](=O)[O-])ccc2-n2c1nc1cc(Br)ccc1c2=O [NT6, 3-Bromo-8-nitro-indolo [2,1-b] quinazoline-6,12-dione]
- Selectivity index SI (NF54) [1]: 243.3
- IC50 [1, 4]: 0.072 ± 0.023 µM
- Selectivity index SI (Dd2) (P. falciparum strain Dd2): 174
- IC50 (P. falciparum strain Dd2): 0.101 ± 0.068 µM
- CC50 (MTT cytotoxicity assay): 17.5 ± 0.77 µM

SMILES: COc1cc2nc3n(c(=O)c2cc1OC)-c1ccc(Br)cc1C3=O [BT3, 8-Bromo-2,3-dimethoxy-indolo[2,1-b]quinazoline-6,12-dione]
- Selectivity index SI (NF54) [1]: >1000
- IC50 [1, 4]: 0.088 ± 0.041 µM
- Selectivity index SI (Dd2) (P. falciparum strain Dd2): >100
- IC50 (P. falciparum strain Dd2): 0.761 ± 0.194 µM
- CC50 (MTT cytotoxicity assay): > 100 µM

SMILES: O=C1c2cc(Br)ccc2-n2c1nc1ccccc1c2=O [Compound T2, 8-Bromo-indolo [2,1-b] quinazoline-6,12-dione]
- Selectivity index SI (NF54) [1]: 129.3
- IC50 [1, 4]: 0.081 ± 0.008 µM
- gain in activity over the parent compound tryptanthrin [1]: approximately three times
- Selectivity index SI (Dd2) (P. falciparum strain Dd2): 110.2
- IC50 (P. falciparum strain Dd2): 0.095 ± 0.058 µM
- CC50 (MTT cytotoxicity assay): 10.5 ± 1.52 µM

SMILES: O=C1c2cc([N+](=O)[O-])ccc2-n2c1nc1cc(Cl)ccc1c2=O [NT1, 3-Chloro-8-nitro-indolo [2,1-b] quinazoline-6,12-dione]
- Selectivity index SI (NF54) [1]: 155.9
- times more potent than tryptanthrin [1]: at least 5
- IC50 ([1]; NF54): 0.03 µM
- IC50 [1, 4]: 0.033 ± 0.004 µM
- solubility (Solubility in DMSO): 10 mM (≈ 3280 µg/mL)
- Selectivity index SI (Dd2) (P. falciparum strain Dd2): 168.7
- times more active than tryptanthrin (P. falciparum strain Dd2; CQ-resistant strain): 3.3
- IC50 (P. falciparum strain Dd2): 0.031 ± 0.005 µM
- CC50 (MTT cytotoxicity assay): 5.15 ± 0.11 µM

SMILES: O=C(O)c1ccc2c(=O)n3c(nc2c1)C(=O)c1cc([N+](=O)[O-])ccc1-3 [NT4, 8-Nitro-6,12-dioxo-6,12-dihydro-indolo[2,1-b]quinazoline-3-carboxylic acid]
- IC50 [1, 5]: > 50 µM
- IC50 [1, 4]: > 50 µM
- IC50 (P. falciparum strain Dd2): > 50 µM
- CC50 (MTT cytotoxicity assay): > 100 µM

SMILES: O=C1c2cc([N+](=O)[O-])ccc2-n2c1nc1ccccc1c2=O [Compound T4, 8-Nitro-indolo [2,1-b] quinazoline-6,12-dione]
- Selectivity index SI (NF54) [1]: 45.1
- IC50 [1, 4]: 0.106 ± 0.038 µM
- gain in activity over the parent compound tryptanthrin [1]: approximately three times
- Selectivity index SI (Dd2) (P. falciparum strain Dd2): 29
- IC50 (P. falciparum strain Dd2): 0.165 ± 0.055 µM
- CC50 (MTT cytotoxicity assay): 4.78 ± 0.49 µM

SMILES: COC(=O)c1ccc2c(=O)n3c(nc2c1)C(=O)c1cc(Br)ccc1-3 [BT5, 8-Bromo-6,12-dioxo-6,12-dihydro-indolo[2,1-b] quinazoline-3-carboxylic acid methylester]
- Selectivity index SI (NF54) [1]: 70.9
- IC50 [1, 4]: 0.162 ± 0.093 µM
- Selectivity index SI (Dd2) (P. falciparum strain Dd2): 40
- IC50 (P. falciparum strain Dd2): 0.287 ± 0.024 µM
- CC50 (MTT cytotoxicity assay): 11.5 ± 5.42 µM

- stability (Stability observation): highly unstable
SMILES: O=C1c2ccccc2-n2c1nc1ccc([N+](=O)[O-])cc1c2=O [2-Nitrotryptanthrin]

SMILES: O=C1c2cc([N+](=O)[O-])ccc2-n2c1nc1ccc(Cl)cc1c2=O [NT2, 2-Chloro-8-nitro-indolo [2,1-b] quinazoline-6,12-dione]
- Selectivity index SI (NF54) [1]: 96.7
- IC50 [1, 4]: 0.129 ± 0.022 µM
- Selectivity index SI (Dd2) (P. falciparum strain Dd2): 136.5
- IC50 (P. falciparum strain Dd2): 0.091 µM
- CC50 (MTT cytotoxicity assay): 12.5 ± 0.23 µM

SMILES: O=C1c2ccccc2-n2c1nc1ccccc1c2=O [TRYP, indolo-[2,1-b]-quinazoline-6, 12-Dione, reference compound]
- IC50 [1, 4]: 0.288 ± 0.087 µM
- IC50 (P. falciparum strain Dd2): 0.114 ± 0.017 µM
- CC50 (MTT cytotoxicity assay): 45.9 ± 0.7 µM

SMILES: COC(=O)c1ccc2c(=O)n3c(nc2c1)C(=O)c1cc([N+](=O)[O-])ccc1-3 [NT5, 8-Nitro-6,12-dioxo-6,12-dihydro-indolo[2,1-b] quinazoline-3-carboxylic acid methyl ester]
- Selectivity index SI (NF54) [1]: 71.7
- IC50 [1, 4]: 0.167 ± 0.067 µM
- Selectivity index SI (Dd2) (P. falciparum strain Dd2): 72.1
- IC50 (P. falciparum strain Dd2): 0.166 ± 0.036 µM
- CC50 (MTT cytotoxicity assay): 12 ± 0.5 µM

SMILES: COc1cc2nc3n(c(=O)c2cc1OC)-c1ccc([N+](=O)[O-])cc1C3=O [NT3, 2,3-Dimethoxy-8-nitro-indolo [2,1-b] quinazoline-6,12-dione]
- Selectivity index SI (NF54) [1]: 53.6
- IC50 [1, 4]: 0.283 ± 0.093 µM
- Selectivity index SI (Dd2) (P. falciparum strain Dd2): 113.2
- IC50 (P. falciparum strain Dd2): 0.134 ± 0.047 µM
- CC50 (MTT cytotoxicity assay): 15.2 ± 4.41 µM

SMILES: O=C1c2cc(Br)ccc2-n2c1nc1cc(Cl)ccc1c2=O [BT1, 8-Bromo-3-chloro-indolo [2,1-b] quinazoline-6,12-dione]
- Selectivity index SI (NF54) [1]: 66
- times more potent than tryptanthrin [1]: at least 5
- IC50 [1, 4]: 0.036 ± 0.017 µM
- Selectivity index SI (Dd2) (P. falciparum strain Dd2): 10
- IC50 (P. falciparum strain Dd2): 0.238 ± 0.08 µM
- CC50 (MTT cytotoxicity assay): 2.38 ± 0.001 µM

SMILES: O=C(O)c1ccc2c(=O)n3c(nc2c1)C(=O)c1cc(Br)ccc1-3 [BT4, 8-Bromo-6,12-dioxo-6,12-dihydro-indolo[2,1-b] quinazoline-3-carboxylic acid]
- IC50 [1, 5]: > 50 µM
- IC50 [1, 4]: > 50 µM
- IC50 (P. falciparum strain Dd2): > 50 µM
- CC50 (MTT cytotoxicity assay): 71 ± 39.7 µM

SMILES: Cc1ccc2c(c1)C(=O)c1nc3ccccc3c(=O)n1-2 [Compound T1, 8-Methyl-indolo [2,1-b] quinazoline-6,12-dione]
- Selectivity index SI (NF54) [1]: >1000
- IC50 [1, 4]: 0.085 ± 0.037 µM
- gain in activity over the parent compound tryptanthrin [1]: approximately three times
- Selectivity index SI (Dd2) (P. falciparum strain Dd2): >400
- IC50 (P. falciparum strain Dd2): 0.216 ± 0.116 µM
- CC50 (MTT cytotoxicity assay): > 100 µM

SMILES: O=C1c2cc(Br)ccc2-n2c1nc1ccc(Cl)cc1c2=O [BT2, 8-Bromo-2-chloro-indolo [2,1-b] quinazoline-6,12-dione]
- Selectivity index SI (NF54) [1]: >2000
- times more potent than tryptanthrin [1]: at least 5
- IC50 [1, 4]: 0.036 ± 0.024 µM
- Selectivity index SI (Dd2) (P. falciparum strain Dd2): >800
- IC50 (P. falciparum strain Dd2): 0.123 ± 0.062 µM
- CC50 (MTT cytotoxicity assay): > 100 µM

SMILES: O=C1c2cc(Cl)ccc2-n2c1nc1ccccc1c2=O [Compound T7, 8-Chloro-indolo [2,1-b] quinazoline-6,12-dione]
- Selectivity index SI (NF54) [1]: 286.1
- IC50 [1, 4]: 0.095 ± 0.033 µM
- gain in activity over the parent compound tryptanthrin [1]: approximately three times
- Selectivity index SI (Dd2) (P. falciparum strain Dd2): 158.5
- IC50 (P. falciparum strain Dd2): 0.172 ± 0.018 µM
- CC50 (MTT cytotoxicity assay): 27.2 ± 6.68 µM

SMILES: CC[C@H](C)[C@H](NC(=O)[C@H]([C@@H](C)CC)N(C)C(C)=O)C(=O)N[C@H](C(=O)N[C@@H](CC(C)C)C(=O)[C@@]1(C)CO1)[C@@H](C)O [epoxomicin]
- effect on gametocytes in culture [3]: fully eliminate the gametocytes
